In the library only some 5.6% were active in any assay of this set; here they are far more common.
GRIN3A LBD mod: modulates the human NR3A ligand-binding domain. NR3A LBD differential scanning fluorimetry, Tm shift; 0% = protein alone, 100% = glycine-bound protein. Tm shift relative to glycine control, % at 25 µM. 340,000 compounds, 2.5% hits. AID 1259313;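 active = melting temperature shift of at least 10% of the positive control shift, at one fixed dose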
aDG glyco act: increases alpha dystroglycan glycosylation; Pro5-aDG cells, alpha-DG glycosylation AlphaScreen (IIH6); 0% Pro5, 100% B10-LARGE cell signal; activation, % at 10 µM; 360,000 compounds, 0.22% hits; AID 624168;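 active = activation of at least 8% versus controls, or a plate z-score of at least 8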;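 also: Pro5 are CHO cells carrying HIG-tagged alpha-DG that lacks glycosylation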
CHOP inh: CHOP inhibition in unfolded protein response; CHO-K1 CHOP-promoter luciferase, tunicamycin-induced, 15-18 h; inhibition, % at 10 µM; 220,000 compounds, 3.8% hits;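 active = compounds that reduced the stress-induced luciferase reporter signal by more than about 70% of percent inhibition, limit read from the data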
MPTP block: permeability transition pore inhibition; isolated mouse mitochondria, Ca2+ swelling absorbance, 30 min; inhibition, % at 10 µM; 360,000 compounds, 1.4% hits; AID 602449;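 active = inhibition of 50% or more, scaled per plate between neutral and stimulator controls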
UPR XBP1 act: adaptive UPR (XBP1) activation. CHO-XBP1 luciferase reporter, IRE1-XBP1 UPR activation, luminescence; percent of tunicamycin response, DMSO as zero. activation, % at 20 µM. 330,000 compounds, 0.33% hits. AID 463104;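 active = versus positive control, 20 µM dose yields 30% or more activation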
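Assay system: IRE1-XBP1 luciferase reporter CHO line. Input: 1000 cells/well. Buffer or medium: F12 with 10% serum. Doses: 20 µM, 1% DMSO. Times: overnight seeding at 37 °C, 6 h compound treatment at 37 °C. Technique: Steady-Glo luciferase glow luminescence, 10 min after reagent addition.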
CHOP UPR activ: apoptotic UPR (CHOP) activation; activation, % at 10 µM; CHO-CHOP luciferase reporter, luminescence; percent of tunicamycin response over DMSO baseline; AID 449763; 330,000 compounds, 0.34% hits;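 active = at 10 µM dose, activation of 40% or more, normalized to positive control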
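System: CHO-CHOP luciferase reporter cell line | Buffer or medium: F12 medium containing 10% fetal bovine serum | Doses: One dose, 10 µM in 0.5% DMSO | Times: 6 h compound exposure at 37 °C after overnight seeding | Signal: Luciferase luminescence | Read-out: % activation vs tunicamycin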
Numbers stand for hits; – = inactive; · = no result given.

SMILES | GRIN3A LBD mod | aDG glyco act | CHOP inh | MPTP block | UPR XBP1 act | CHOP UPR activ
COc1ccc(-c2nc(CCNS(=O)(=O)c3ccc4c(c3)OCCO4)cs2)cc1 | – | – | – | – | – | –
N#CC(c1cccc(Cl)c1)c1ncc(C(F)(F)F)cc1Cl (centres undefined) | – | – | – | – | – | –
COc1ccc(C(=O)Nc2nc3ccc(OC)cc3s2)cc1 | 32.4 | – | · | – | – | –
Cc1ccc2nc3c(c(N)c2c1)CCN3C | – | – | · | – | – | –
CCOc1cc(NC(=O)c2ccco2)c(OCC)cc1NC(=O)CCc1ccccc1OC | 15.5 | – | – | – | – | –
O=C(Nc1ccc(Nc2ccccc2)cc1)c1c(F)c(F)c(F)c(F)c1F | 15 | – | · | – | – | –
O=C(Nc1ccc(Cl)cc1Cl)c1ccc2ncsc2c1 | – | – | · | – | – | –
N#C/C(=C/c1ccc(F)cc1)c1nc(CCN2C(=O)c3ccccc3C2=O)cs1 | – | – | – | – | – | –
COC(=O)c1[nH]c2ccc(F)cc2c1NC(=O)Nc1ccc(OC)cc1 | – | – | – | – | – | –
Cc1c(O)ccc(C(=O)COc2ccccc2F)c1O | 35 | – | – | – | – | –
COC(=O)[C@@]12C[C@@H](CC(=O)N3CCSCC3)C(=O)N(CCc3ccc(OC)c(OC)c3)C1=CCC(C)(C)C2 | · | – | · | – | · | ·
CC(C)c1ccc(-c2nc(N3CCCCCC3)nc3n[nH]c(N)c23)cc1 | – | – | 80 | – | – | –
Cc1nc2ccc(NC(=O)c3ccc(S(=O)(=O)N(C)C)cc3)cc2s1 | 10 | – | – | – | – | –
O=C(NCCCNC(=O)c1cnccn1)c1ccc(Br)cc1 | – | – | · | – | – | –
CCC(C)(C)NC(=O)C(NS(=O)(=O)c1cccs1)c1ccccc1 (centres undefined) | 31 | – | · | – | – | –
C[C@@H]1CCCCO[C@H](CN(C)C(=O)C2CCCCC2)[C@@H](C)CN([C@H](C)CO)C(=O)c2cc(N(C)C)ccc2O1 | · | – | · | – | · | ·
O=[N+]([O-])c1cccc(C=NNc2ccccc2)c1 | 34 | – | · | – | · | ·
CCOc1ccc(C=NNc2ccc(S(=O)(=O)Nc3ccccc3C(=O)O)cc2[N+](=O)[O-])cc1OC | 15 | – | · | – | – | –
N#CC1(Nc2ccc(C(=O)O)cc2)CCCC1 | – | – | · | – | · | ·
O=C(Nc1ccc(Cl)cc1)C1C2CCC3C(CCC21)C3(Cl)Cl (centres undefined) | – | – | 72 | – | · | ·
Cc1cc(=O)oc2cc(OCC(=O)N3CCN(C(=O)C4COc5ccccc5O4)CC3)ccc12 (centres undefined) | – | – | · | – | – | –
COc1ccc2c(c1)OC[C@H]1[C@H]2N2C(=O)CN(CCc3c[nH]c4ccccc34)C(=O)[C@@]2(C)[C@H]1c1ccccc1 | – | – | · | – | – | –
Cc1ccc(NC(=O)c2ccc(NC3=NC4CS(=O)(=O)CC4S3)cc2)cc1 (centres undefined) | – | – | · | – | – | –
CC(=O)c1c(OC(=O)c2ccccc2Br)ccc2c(C)cc(=O)oc12 | 13.1 | – | – | – | – | –
CCOC(=O)c1sc(NC(=O)c2ccc(S(=O)(=O)N3CCOCC3)cc2)cc1C | 20.4 | – | – | – | – | –
SMILES | GRIN3A LBD mod | aDG glyco act | CHOP inh | MPTP block | UPR XBP1 act | CHOP UPR activ
O=[N+]([O-])c1cc(S(=O)(=O)Nc2ccccc2)ccc1NCc1ccccc1 | – | – | 92 | – | – | –
CCN(CC(=O)NCc1ccc(F)cc1)CC(=O)Nc1cc(S(=O)(=O)N(C)C)ccc1C | – | – | · | – | – | –
COc1ccccc1C(=O)Nc1ccc2c(c1)CCCN2C(=O)c1cccs1 | – | – | · | – | – | –
COc1ccc(NC(=O)COc2ccc(-n3cnnn3)cc2)cc1OC | 11 | – | · | – | – | –
CCOC(=O)c1c(NC(=O)C(C)OC(=O)c2ccc(NC(=O)CC#N)cc2)sc2c1CCCC2 (centres undefined) | 12 | – | · | – | – | –
O=C(Nc1ccc(NS(=O)(=O)c2ccccc2)cc1)c1ccccc1Cl | 35 | – | · | – | – | –
COc1ccc(C)cc1S(=O)(=O)N1CCC2(CC1)OCCN2S(=O)(=O)c1cccs1 | 16 | – | · | – | – | –
CCCn1c(N)c(C(=O)CSc2nnc(-c3cccs3)n2C2CC2)c(=O)[nH]c1=O | – | – | · | – | – | –
Cc1ccc(NC(=O)Cn2ccnc2)cc1C | – | – | · | – | – | –
COc1ccc(C(=O)COC(=O)c2cc(=O)[nH]c3ccccc23)c(OC)c1 | – | – | · | – | – | –
CCOC(=O)C(=O)N(Nc1ccc(C)cc1)c1ccc(C)cc1 | 11 | – | – | – | – | –
CCCN(CC1CCCO1)C(=O)c1cc(COc2ccc(F)cc2F)on1 (centres undefined) | – | – | · | – | – | –
C=CCc1cccc(/C=N/NC(=O)CNc2ccccc2)c1O | – | – | 89 | – | – | –
CCN(CC)S(=O)(=O)c1ccc(NC(=O)C2c3ccccc3Oc3ccccc32)cc1 | – | – | – | – | – | –
Cc1ccc(Nc2nc(COC(=O)COc3ccc(C=O)cc3)cs2)cc1 | 10 | – | – | – | – | –
Cc1sc2ncnc(Sc3nnnn3-c3ccccc3)c2c1C | – | – | – | – | – | –
O=C(NNC(=O)C1CC1)c1ccc(F)cc1F | – | – | · | – | – | –
O=C(CN1C(=O)C(=O)N(Cc2ccco2)C1=O)Nc1ccccc1 | – | – | · | – | – | –
Cc1ccc(Nc2ccc(C(F)(F)F)cc2[N+](=O)[O-])cc1 | 11 | – | – | – | – | –
O=C(Nc1nc2ccccc2s1)C1c2ccccc2Oc2ccccc21 | 11 | – | 85 | – | – | –
CC(C)NC(=O)c1cc(C2CCCCN2S(=O)(=O)c2cccs2)on1 (centres undefined) | · | – | · | – | · | ·
CCC(=O)Nc1ccc(Br)cn1 | 233 | – | – | – | – | –
CSc1ncccc1C(=O)OCC(=O)Nc1cc(C(F)(F)F)ccc1N1CCOCC1 | – | – | 71 | – | – | –
O=C(/C=C/c1cccnc1)c1ccccc1O | 15 | – | – | – | – | –
CC(=O)c1ccc(OCC(=O)Nc2ccc(N3CCCCC3)cc2)cc1 | – | – | · | – | – | –
CN(N)c1nc(-c2ccccc2)cc(-c2ccccc2)n1 | – | – | · | – | – | –
CN(Cc1ccccc1)C(=O)CCn1c(=O)c2cccn2c2cccnc21 | – | – | · | – | – | –

Source: PubChem
